Test results taken from ChEMBL document CHEMBL4627405, “A Venomics Approach Coupled to High-Throughput Toxin Production Strategies Identifies the First Venom-Derived Melanocortin Receptor Agonists” (J Med Chem, 2020).
Calls of active or inactive are those of the source. No cut-off for these calls is given here. Positions of bridges follow the written chain, without caps; N, C: chain ends. Residues, ends and D or L forms follow the SMILES beside them.

How the values were obtained:
[1] = molecular target: Potassium voltage-gated channel subfamily KQT member 3 (Homo sapiens) (UniProt O43525); test: Inhibition of human Kv7.3 at 100 uM
Method in brief: (§1)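 Potassium currents were recorded by two-electrode voltage clamp in oocytes 1–4 days after injecting 50 nl cRNA (1 ng/nl), at 18–22 °C. Bath was 96 mM NaCl, 2 mM KCl, 1.8 mM CaCl2, 2 mM MgCl2, 5 mM HEPES pH 7.4. Toxin was bath-applied at 100 µM. Currents were filtered at 0.5 kHz and sampled at 2 kHz.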

[2] = molecular target: Voltage-dependent T-type calcium channel subunit alpha-1I (Homo sapiens) (UniProt Q9P0X4); test: Inhibition of human Cav3.3 at 100 uM
Method in brief: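 Oocyte two-electrode voltage clamp at 18–22 °C, 1–4 days after cRNA injection (50 nl, 1 ng/nl). Toxin was bath-applied at 100 µM. Currents were carried by 10 mM Ba2+ and elicited by 200 ms depolarisations from −90 mV to between −50 and +30 mV, filtered at 0.5 kHz and sampled at 2 kHz.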

HEK293 = test: Effect on cAMP production in HEK293 cells at 100 uM incubated for 3 hrs by luciferase reporter gene assay; format: functional, cell-based; details: Homo sapiens
[3] = molecular target: Potassium voltage-gated channel subfamily B member 1 (Homo sapiens) (UniProt Q14721); test: Inhibition of human Kv2.1 at 100 uM; method in brief: as §1
Melanocortin receptor 5 = Melanocortin receptor 5 (Homo sapiens, UniProt P33032); test: Displacement of [125I]-NDP-alpha-MSH from human MC5R expressed in CHO-K1 cell membranes incubated for 3 hrs by top-count beta counting
Method in brief: (§2)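 Membranes were from CHO cells stably expressing hMC1R, hMC4R or hMC5R, or from HEK293 cells expressing hMC3R. Competition used 50 pM 125I-NDP-α-MSH with varied competitor, 3 h at room temperature, in 25 mM HEPES pH 7.4, 1 mM MgCl2, 1 mM CaCl2, 0.2 g/L BSA. Nonspecific binding was set with 1 µM NDP-α-MSH. Samples were filtered on PEI-treated GF/C and scintillation counted. At least three experiments in duplicate, mean ± SEM.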

[4] = molecular target: T1, Melanocyte-stimulating hormone receptor (Homo sapiens, UniProt Q01726); test: Agonist activity at N-terminal HA-tagged and C-terminal FLAG-tagged human MC1R expressed in HEK293 cells assessed as stimulation of cAMP accumulation at 100 uM incubated for 3 hrs by luciferase reporter gene assay; format: functional, cell-based
Target sequence in this assay (Q01726 whole entry, looked up): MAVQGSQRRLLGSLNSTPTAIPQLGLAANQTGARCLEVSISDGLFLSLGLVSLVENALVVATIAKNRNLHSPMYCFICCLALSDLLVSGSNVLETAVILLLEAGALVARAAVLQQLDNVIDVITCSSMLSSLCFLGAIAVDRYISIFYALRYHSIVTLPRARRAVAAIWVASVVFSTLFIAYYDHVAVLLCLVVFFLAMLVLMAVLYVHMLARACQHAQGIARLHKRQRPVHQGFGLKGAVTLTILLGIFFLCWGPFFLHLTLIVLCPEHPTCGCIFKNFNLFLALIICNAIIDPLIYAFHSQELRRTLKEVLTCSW

[5] = molecular target: Sodium channel protein type 2 subunit alpha (Homo sapiens) (UniProt Q99250); test: Inhibition of human NaV1.2 at 100 uM
Method in brief: (§3)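 Two-electrode voltage clamp of oocytes injected with 50 nl cRNA (1 ng/nl) and recorded 1–4 days later at 18–22 °C. Bath was 96 mM NaCl, 2 mM KCl, 1.8 mM CaCl2, 2 mM MgCl2, 5 mM HEPES pH 7.4. Toxin was applied to the bath at 100 µM. Currents were evoked by 100 ms depolarisation to the voltage of maximal sodium current, filtered at 2 kHz and sampled at 20 kHz.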

[6] = molecular target: Potassium voltage-gated channel subfamily A member 2 (Homo sapiens) (UniProt P16389); test: Inhibition of human Kv1.2 at 100 uM; method in brief: as §1
[7] = molecular target: Sodium channel protein type 4 subunit alpha (Homo sapiens) (UniProt P35499); test: Inhibition of human NaV1.4 at 100 uM; method in brief: as §3
[8] = molecular target: Voltage-gated inwardly rectifying potassium channel KCNH2 (Homo sapiens, UniProt Q12809); test: Inhibition of human Kv11.1 at 100 uM; method in brief: as §1
[9] = molecular target: Neuronal acetylcholine receptor subunit alpha-7 (Homo sapiens) (UniProt P36544); test: Inhibition of human nAChR alpha7
[10] = molecular target: T1, Melanocyte-stimulating hormone receptor; test: Activity at N-terminal HA-tagged and C-terminal FLAG-tagged human MC1R expressed in HEK293 cells assessed as potentiation of alpha-MSH-induced cAMP accumulation at 100 uM incubated for 3 hrs by luciferase reporter gene assay; format: functional, cell-based
Target sequence in this assay (Q01726 whole entry, looked up): as above

Melanocortin receptor 4 [11] = molecular target: T2, Melanocortin receptor 4 (Homo sapiens, UniProt P32245); test: Displacement of [125I]-NDP-alpha-MSH from human MC4R expressed in CHO-K1 cell membranes incubated for 3 hrs by top-count beta counting; method in brief: as §2
T2 sequence (P32245 whole entry): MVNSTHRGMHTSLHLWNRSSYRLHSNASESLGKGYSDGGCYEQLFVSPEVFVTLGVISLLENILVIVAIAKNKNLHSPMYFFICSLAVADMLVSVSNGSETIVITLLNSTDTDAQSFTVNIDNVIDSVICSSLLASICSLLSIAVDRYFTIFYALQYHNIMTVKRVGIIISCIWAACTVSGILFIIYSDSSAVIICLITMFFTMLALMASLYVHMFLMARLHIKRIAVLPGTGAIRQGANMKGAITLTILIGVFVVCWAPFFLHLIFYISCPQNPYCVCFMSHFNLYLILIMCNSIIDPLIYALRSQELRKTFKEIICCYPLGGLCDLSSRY

[12] = molecular target: Potassium voltage-gated channel subfamily A member 5 (Homo sapiens) (UniProt P22460); test: Inhibition of human Kv1.5 at 100 uM; method in brief: as §1
[13] = molecular target: A-type voltage-gated potassium channel KCND3 (Homo sapiens, UniProt Q9UK17); test: Inhibition of human Kv4.3 at 100 uM; method in brief: as §1
[14] = molecular target: Potassium voltage-gated channel subfamily A member 3 (Homo sapiens) (UniProt P22001); test: Inhibition of human Kv1.3 at 100 uM; method in brief: as §1
[15] = molecular target: Sodium channel protein type 5 subunit alpha (Homo sapiens, UniProt Q14524); test: Inhibition of human NaV1.5 at 100 uM; method in brief: as §3
Sequence of Sodium channel protein type 5 subunit alpha (Q14524 whole entry): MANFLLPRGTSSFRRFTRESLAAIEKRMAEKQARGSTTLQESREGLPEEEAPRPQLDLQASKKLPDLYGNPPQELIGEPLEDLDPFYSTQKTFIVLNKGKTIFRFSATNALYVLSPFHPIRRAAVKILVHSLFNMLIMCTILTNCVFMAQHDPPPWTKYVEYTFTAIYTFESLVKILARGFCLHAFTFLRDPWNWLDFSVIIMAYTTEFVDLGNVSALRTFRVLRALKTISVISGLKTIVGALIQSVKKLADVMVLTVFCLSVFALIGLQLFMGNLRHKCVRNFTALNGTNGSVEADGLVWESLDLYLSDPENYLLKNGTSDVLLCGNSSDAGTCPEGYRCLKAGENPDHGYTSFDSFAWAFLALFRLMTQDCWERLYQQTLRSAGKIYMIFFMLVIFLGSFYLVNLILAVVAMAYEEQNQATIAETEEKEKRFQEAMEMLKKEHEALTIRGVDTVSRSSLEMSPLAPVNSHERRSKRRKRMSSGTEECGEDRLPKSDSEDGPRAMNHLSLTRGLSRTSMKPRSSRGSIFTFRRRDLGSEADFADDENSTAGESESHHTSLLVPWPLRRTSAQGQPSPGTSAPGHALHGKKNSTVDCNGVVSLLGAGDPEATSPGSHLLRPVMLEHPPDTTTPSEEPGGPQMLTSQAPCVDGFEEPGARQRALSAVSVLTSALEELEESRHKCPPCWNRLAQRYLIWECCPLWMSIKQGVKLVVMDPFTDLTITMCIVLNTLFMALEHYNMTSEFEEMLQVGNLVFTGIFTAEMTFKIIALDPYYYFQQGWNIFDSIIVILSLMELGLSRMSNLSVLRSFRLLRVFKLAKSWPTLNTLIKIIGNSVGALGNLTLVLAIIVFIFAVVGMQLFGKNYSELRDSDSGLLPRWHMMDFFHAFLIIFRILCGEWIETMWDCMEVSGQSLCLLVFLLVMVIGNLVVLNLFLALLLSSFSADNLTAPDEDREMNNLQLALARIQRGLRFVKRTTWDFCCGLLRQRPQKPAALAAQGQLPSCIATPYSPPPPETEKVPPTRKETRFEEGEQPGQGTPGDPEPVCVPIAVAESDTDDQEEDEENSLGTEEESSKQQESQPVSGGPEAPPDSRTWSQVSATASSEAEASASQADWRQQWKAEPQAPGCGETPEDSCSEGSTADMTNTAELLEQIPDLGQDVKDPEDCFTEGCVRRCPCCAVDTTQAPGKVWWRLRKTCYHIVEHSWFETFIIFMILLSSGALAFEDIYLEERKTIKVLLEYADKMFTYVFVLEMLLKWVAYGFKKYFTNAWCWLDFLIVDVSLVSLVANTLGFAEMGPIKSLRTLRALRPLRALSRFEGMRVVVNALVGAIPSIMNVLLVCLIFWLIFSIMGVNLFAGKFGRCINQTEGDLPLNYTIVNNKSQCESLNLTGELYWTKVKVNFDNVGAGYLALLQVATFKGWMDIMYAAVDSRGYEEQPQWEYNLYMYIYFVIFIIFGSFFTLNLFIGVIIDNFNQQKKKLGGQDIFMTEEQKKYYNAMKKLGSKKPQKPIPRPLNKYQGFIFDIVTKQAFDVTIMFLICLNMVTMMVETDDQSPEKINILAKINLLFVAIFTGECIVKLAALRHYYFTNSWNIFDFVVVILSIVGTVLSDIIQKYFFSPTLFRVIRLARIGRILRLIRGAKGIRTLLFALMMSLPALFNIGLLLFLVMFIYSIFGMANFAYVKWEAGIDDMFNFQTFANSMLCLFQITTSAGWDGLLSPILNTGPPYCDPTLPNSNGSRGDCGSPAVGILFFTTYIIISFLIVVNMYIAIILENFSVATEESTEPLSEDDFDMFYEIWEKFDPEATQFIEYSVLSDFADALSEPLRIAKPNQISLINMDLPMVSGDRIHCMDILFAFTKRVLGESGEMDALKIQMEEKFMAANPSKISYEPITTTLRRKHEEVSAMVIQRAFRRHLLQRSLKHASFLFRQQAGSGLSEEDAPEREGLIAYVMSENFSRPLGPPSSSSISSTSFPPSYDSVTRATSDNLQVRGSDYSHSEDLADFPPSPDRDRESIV

[16] = molecular target: G protein-activated inward rectifier potassium channel 1 (Homo sapiens) (UniProt P48549); test: Inhibition of human GIRK1 at 100 uM
Method in brief: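 Two-electrode voltage clamp of cRNA-injected oocytes at 18–22 °C, holding at −70 mV. Oocytes were superfused with high-K+ solution (96 mM KCl, 2 mM NaCl, 1 mM MgCl2, 1.8 mM CaCl2, 5 mM HEPES pH 7.5). Toxin was applied to the bath at 100 µM. Currents were filtered at 0.05 kHz and sampled at 0.1 kHz.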

Melanocortin receptor 3 = Melanocortin receptor 3 (Homo sapiens, UniProt P41968); test: Displacement of [125I]-NDP-alpha-MSH from human MC3R expressed in HEK293 cell membranes incubated for 3 hrs by top-count beta counting
Sequence of Melanocortin receptor 3 (P41968 whole entry): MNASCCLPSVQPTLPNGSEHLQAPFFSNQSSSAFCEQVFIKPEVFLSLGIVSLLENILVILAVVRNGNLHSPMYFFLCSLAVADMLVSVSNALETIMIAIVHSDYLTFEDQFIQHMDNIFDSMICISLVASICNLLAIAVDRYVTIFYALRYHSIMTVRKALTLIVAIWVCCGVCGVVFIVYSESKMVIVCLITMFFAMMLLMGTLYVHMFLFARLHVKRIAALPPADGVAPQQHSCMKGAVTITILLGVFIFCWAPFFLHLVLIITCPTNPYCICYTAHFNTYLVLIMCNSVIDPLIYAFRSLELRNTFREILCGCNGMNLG

Melanocortin receptor 4 [17] = molecular target: T2, Melanocortin receptor 4; test: Antagonist activity at human MC4R transiently expressed in HEK293 cells assessed as reduction in alpha-MSH-induced cAMP accumulation at 100 uM incubated for 3 hrs by luciferase reporter gene assay
[18] = molecular target: Potassium voltage-gated channel subfamily KQT member 1 (Homo sapiens, UniProt P51787); test: Inhibition of human Kv7.1 at 100 uM; method in brief: as §1
Melanocortin receptor 4 [19] = molecular target: T2, Melanocortin receptor 4; test: Agonist activity at human MC4R expressed in HEK293 cells assessed as stimulation of cAMP accumulation at 100 uM incubated for 3 hrs by luciferase reporter gene assay; format: functional, cell-based
[20] = molecular target: Sodium channel protein type 10 subunit alpha (Homo sapiens) (UniProt Q9Y5Y9); test: Inhibition of human NaV1.8 at 100 uM
[21] = molecular target: T1, Melanocyte-stimulating hormone receptor; test: Displacement of [125I]-NDP-alpha-MSH from human MC1R expressed in CHO-K1 cell membranes incubated for 3 hrs by top-count beta counting; method in brief: as §2
Target sequence in this assay (Q01726 whole entry): as the sequence (Q01726 whole entry, looked up) above

[22] = molecular target: Sodium channel protein type 3 subunit alpha (Homo sapiens) (UniProt Q9NY46); test: Inhibition of human NaV1.3 at 100 uM; method in brief: as §3
[23] = molecular target: Sodium channel protein type 1 subunit alpha (Homo sapiens) (UniProt P35498); test: Inhibition of human NaV1.1 at 100 uM; method in brief: as §3
[24] = molecular target: Acetylcholine receptor; alpha1/beta1/delta/gamma (Homo sapiens) (UniProt P02708+P07510+P11230+Q07001); test: Inhibition of human nAChR alpha1(2)beta1gammadelta; format: protein-complex assay
[25] = molecular target: Potassium voltage-gated channel subfamily A member 6 (Homo sapiens) (UniProt P17658); test: Inhibition of human Kv1.6 at 100 uM; method in brief: as §1
[26] = molecular target: Voltage-gated delayed rectifier potassium channel KCNH1 (Homo sapiens) (UniProt O95259); test: Inhibition of human Kv10.1 at 100 uM; method in brief: as §1
[27] = molecular target: Potassium voltage-gated channel subfamily A member 4 (Homo sapiens) (UniProt P22459); test: Inhibition of human Kv1.4 at 100 uM; method in brief: as §1
[28] = molecular target: Sodium channel protein type 8 subunit alpha (Homo sapiens) (UniProt Q9UQD0); test: Inhibition of human NaV1.6 at 100 uM; method in brief: as §3
Sequence of Sodium channel protein type 8 subunit alpha (Homo sapiens) (Q9UQD0 whole entry, looked up): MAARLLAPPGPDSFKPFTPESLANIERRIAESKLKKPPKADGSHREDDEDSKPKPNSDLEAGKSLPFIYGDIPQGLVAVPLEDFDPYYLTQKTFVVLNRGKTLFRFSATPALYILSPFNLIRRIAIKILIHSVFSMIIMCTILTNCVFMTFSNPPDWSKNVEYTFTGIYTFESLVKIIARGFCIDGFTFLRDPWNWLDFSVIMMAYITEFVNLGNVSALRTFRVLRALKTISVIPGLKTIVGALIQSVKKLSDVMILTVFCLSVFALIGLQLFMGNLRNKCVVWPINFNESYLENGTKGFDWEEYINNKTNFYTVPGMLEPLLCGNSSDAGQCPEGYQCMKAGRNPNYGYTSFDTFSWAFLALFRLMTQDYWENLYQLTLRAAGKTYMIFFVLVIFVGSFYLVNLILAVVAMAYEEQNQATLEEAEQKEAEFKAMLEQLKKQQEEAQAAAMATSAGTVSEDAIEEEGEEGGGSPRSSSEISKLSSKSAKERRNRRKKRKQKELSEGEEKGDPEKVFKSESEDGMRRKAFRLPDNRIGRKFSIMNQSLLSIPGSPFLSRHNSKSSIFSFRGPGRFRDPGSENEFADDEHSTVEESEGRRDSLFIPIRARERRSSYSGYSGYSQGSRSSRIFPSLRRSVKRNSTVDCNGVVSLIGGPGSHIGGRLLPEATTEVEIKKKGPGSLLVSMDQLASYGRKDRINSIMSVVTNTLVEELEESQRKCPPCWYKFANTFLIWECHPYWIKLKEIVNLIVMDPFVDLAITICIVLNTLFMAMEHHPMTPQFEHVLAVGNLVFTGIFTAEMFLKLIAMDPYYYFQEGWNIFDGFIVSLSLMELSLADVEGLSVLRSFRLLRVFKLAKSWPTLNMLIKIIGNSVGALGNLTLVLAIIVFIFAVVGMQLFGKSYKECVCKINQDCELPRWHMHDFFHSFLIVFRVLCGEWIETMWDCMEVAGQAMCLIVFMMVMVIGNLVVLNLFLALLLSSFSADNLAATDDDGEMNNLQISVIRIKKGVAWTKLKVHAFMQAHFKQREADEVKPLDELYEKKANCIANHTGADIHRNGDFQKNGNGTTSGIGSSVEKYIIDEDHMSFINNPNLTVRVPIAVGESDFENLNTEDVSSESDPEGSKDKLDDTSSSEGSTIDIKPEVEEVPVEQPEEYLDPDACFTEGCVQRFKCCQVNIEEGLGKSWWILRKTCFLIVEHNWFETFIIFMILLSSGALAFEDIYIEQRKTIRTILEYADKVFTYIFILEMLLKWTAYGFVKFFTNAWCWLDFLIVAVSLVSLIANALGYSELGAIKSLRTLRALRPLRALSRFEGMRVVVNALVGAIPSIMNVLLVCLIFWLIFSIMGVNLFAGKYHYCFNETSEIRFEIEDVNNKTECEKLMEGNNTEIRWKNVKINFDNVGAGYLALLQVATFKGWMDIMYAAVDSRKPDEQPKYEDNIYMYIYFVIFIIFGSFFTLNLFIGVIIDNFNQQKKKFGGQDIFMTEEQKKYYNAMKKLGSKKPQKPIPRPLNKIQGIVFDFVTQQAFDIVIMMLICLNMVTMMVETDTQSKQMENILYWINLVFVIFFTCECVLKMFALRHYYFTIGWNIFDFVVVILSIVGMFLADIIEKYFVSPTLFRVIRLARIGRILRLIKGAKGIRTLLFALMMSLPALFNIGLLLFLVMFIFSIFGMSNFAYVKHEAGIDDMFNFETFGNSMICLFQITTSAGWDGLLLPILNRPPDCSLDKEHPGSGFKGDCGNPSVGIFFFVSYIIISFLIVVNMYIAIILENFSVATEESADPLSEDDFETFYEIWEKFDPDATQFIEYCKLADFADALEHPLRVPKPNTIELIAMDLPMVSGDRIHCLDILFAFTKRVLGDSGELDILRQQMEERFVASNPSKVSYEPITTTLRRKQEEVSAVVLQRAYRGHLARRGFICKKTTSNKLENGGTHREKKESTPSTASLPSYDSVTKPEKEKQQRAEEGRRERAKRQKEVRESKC

Melanocortin receptor 4 [29] = molecular target: T2, Melanocortin receptor 4; test: Displacement of [125I]-NDP-alpha-MSH from human MC4R expressed in CHO-K1 cell membranes incubated for 3 hrs by top-count beta counting relative to control; details: concentration not given here; method in brief: as §2
[30] = molecular target: Potassium voltage-gated channel subfamily A member 1 (Homo sapiens) (UniProt Q09470); test: Inhibition of human Kv1.1 at 100 uM; method in brief: as §1
[31] = molecular target: Voltage-gated potassium channel KCNC1 (Homo sapiens) (UniProt P48547); test: Inhibition of human Kv3.1 at 100 uM; method in brief: as §1

SMILES | inhibition [1] | inhibition [2] | Activity (HEK293) | inhibition [3] | Ki (Melanocortin receptor 5) [µM] | Activity [4] | inhibition [5] | inhibition [6] | inhibition [7] | inhibition (INH) [8] | inhibition [9] | Activity [10] | Ki (Melanocortin receptor 4 [11]) [µM] | inhibition [12] | inhibition (INH) [13] | inhibition [14] | inhibition (INH) [15] | inhibition [16] | Ki (Melanocortin receptor 3) [µM] | Activity (Melanocortin receptor 4 [17]) | also measured
CC[C@H](C)[C@@H]1NC(=O)[C@H](C)NC(=O)[C@H](CCCCN)NC(=O)[C@H](CC(C)C)NC(=O)[C@@H]2CSSC[C@@H](C(=O)O)NC(=O)[C@H](CCCCN)NC(=O)[C@@H]3CSSC[C@H](NC(=O)[C@H](CCC(=O)O)NC(=O)[C@H](C(C)C)NC(=O)[C@H](CO)NC(=O)[C@H](C)NC(=O)[C@H](CO)NC(=O)[C@@H](NC(=O)[C@H](CCCNC(=N)N)NC(=O)[C@H](CCSC)NC(=O)[C@H](CC(=O)O)NC(=O)[C@H](CCSC)NC(=O)[C@@H](N)CCC(N)=O)CSSC[C@H](NC(=O)[C@H](CCCCN)NC(=O)CNC(=O)[C@H](Cc4ccccc4)NC(=O)[C@H]([C@@H](C)CC)NC(=O)[C@H](CO)NC(=O)CNC1=O)C(=O)N[C@@H](CCSC)C(=O)N[C@@H](CC(N)=O)C(=O)N[C@@H](CCCCN)C(=O)N[C@@H](CCCCN)C(=O)N3)C(=O)N[C@@H](CCCCN)C(=O)N[C@@H](CCC(N)=O)C(=O)N[C@@H](CCCCN)C(=O)N2 (H-QMDMRCSASVECKQKCLKAIGSIFGKCMNKKCKC-OH; disulfide 6-27, 12-32, 16-34) | inactive | inactive | inactive | inactive | 2.2 | Active | inactive | inactive | inactive | Not Active | inactive | Active | 2.6 | inactive | Not Active | inactive | Not Active | inactive | 3.9 | inactive | inhibition (INH) [18]: Not Active; Activity (Melanocortin receptor 4 [19]): inactive; inhibition [20]: inactive; Ki [21]: 2.9 µM; inhibition [22]: inactive; inhibition [23]: inactive; inhibition [24]: inactive; inhibition [25]: inactive; inhibition [26]: inactive; inhibition [27]: inactive; inhibition [28]: inactive; inhibition (Melanocortin receptor 4 [29]): 86%; inhibition [30]: inactive; inhibition [31]: inactive
CC[C@H](C)[C@@H]1NC(=O)[C@@H]2CCCN2C(=O)CNC(=O)[C@H](CO)NC(=O)[C@@H]2CSSC[C@@H]3NC(=O)[C@H]([C@@H](C)O)NC(=O)CNC(=O)[C@H](CSSC[C@H](NC(=O)[C@@H](N)CCCNC(=N)N)C(=O)N[C@@H](CC(C)C)C(=O)N[C@@H](Cc4cnc[nH]4)C(=O)N[C@@H](C)C(=O)NCC(=O)N[C@@H](C)C(=O)N[C@@H](C)C(=O)N2)NC(=O)[C@H](CSSC[C@@H](C(=O)N[C@H](C(=O)O)[C@@H](C)O)NC(=O)[C@H](CCCCN)NC(=O)[C@H](CCCNC(=N)N)NC(=O)[C@H](CCCNC(=N)N)NC(=O)[C@H](CO)NC3=O)NC(=O)[C@@H]2CCCN2C(=O)[C@H]([C@@H](C)CC)NC(=O)[C@H](CCCCN)NC(=O)[C@H](CCC(N)=O)NC1=O (H-RCLHAGAACSGPIQKIPCCGTCSRRKCT-OH; disulfide 2-19, 9-22, 18-27) | inactive | inactive | inactive | inactive | 10 | Active | inactive | inactive | inactive | Not Active | inactive | Active | 7.1 | inactive | Not Active | inactive | Not Active | inactive | 19.8 | inactive | inhibition (INH) [18]: Not Active; Activity (Melanocortin receptor 4 [19]): inactive; inhibition [20]: inactive; Ki [21]: 1.8 µM; inhibition [22]: inactive; inhibition [23]: inactive; inhibition [24]: inactive; inhibition [25]: inactive; inhibition [26]: inactive; inhibition [27]: inactive; inhibition [28]: inactive; inhibition (Melanocortin receptor 4 [29]): 97%; inhibition [30]: inactive; inhibition [31]: inactive
